Assay results as given in ChEMBL document CHEMBL2331234, “Novel analgesic/anti-inflammatory agents: 1,5-diarylpyrrole nitrooxyalkyl ethers and related compounds as cyclooxygenase-2 inhibiting nitric oxide donors” (J Med Chem, 2013).
Activity calls are given as the source filed them. No cut-off for these calls is given here.

What was measured:
Rattus norvegicus [1] = test: Antiinflammatory activity in Sprague-Dawley/Wistar rat assessed as decrease in carrageenan-induced hyperalgesia at 20 mg/kg, po administered 4 hrs after carrageenan-challenge measured after 60 mins (reference value: 33.9 +/- 3.7 g); type: functional
Aorta [2] = test: Vasorelaxant activity in Wistar rat endothelium-removed thoracic aortic rings assessed as reduction of KCl-induced vasoconstriction at 0.001 uM to 10 uM treated after KCl-challenge relative to control; type: functional
How it was run: (§1)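 Thoracic aortic rings from male Wistar rats (250-350 g), endothelium removed by rubbing; removal confirmed as <10% relaxation to ACh 10 µM in KCl 30 mM-contracted rings. Rings contracted with KCl 30 mM; at plateau, 3-fold increasing compound concentrations (1 nM-10 µM) added. Isometric tension recorded. Emax given as % of KCl tone; pIC50 as -log molar concentration halving that tone. 6-10 experiments; also run with ODQ 1 µM.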

Aorta [3] = test: Vasorelaxant activity in Wistar rat endothelium-removed thoracic aortic rings assessed as reduction of KCl-induced vasoconstriction treated after KCl-challenge; type: functional, tissue-based; how it was run: as §1
Mus musculus = test: Antinociceptive activity in po dosed Swiss albino mouse assessed as reduction in number of acetic acid-induced writhing counted 5 mins after acetic acid challenge counted for 10 mins; type: functional; details: read-out: MED
How it was run: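 Male Swiss albino mice (23-25 g) dosed orally, then given 0.6% acetic acid (10 mL/kg) ip. Stretching movements counted for 10 min, starting 5 min after the acetic acid. Control group received CMC. At least 7 mice/group; mean ± SEM, ANOVA with Fisher's PLSD.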

J774 = test: Selectivity index, ratio of IC50 for COX1 in mouse J774 cells […]; type: cell-based
[4] = target: T1, Prostaglandin G/H synthase 1 (Mus musculus, UniProt P22437); test: Inhibition of arachidonic acid-induced COX1 activity in mouse J774 cells assessed as decrease in PGE2 levels incubated for 15 mins prior to arachidonic acid-challenge measured after 30 mins by RIA; type: cell-based
T1 sequence (P22437 whole entry): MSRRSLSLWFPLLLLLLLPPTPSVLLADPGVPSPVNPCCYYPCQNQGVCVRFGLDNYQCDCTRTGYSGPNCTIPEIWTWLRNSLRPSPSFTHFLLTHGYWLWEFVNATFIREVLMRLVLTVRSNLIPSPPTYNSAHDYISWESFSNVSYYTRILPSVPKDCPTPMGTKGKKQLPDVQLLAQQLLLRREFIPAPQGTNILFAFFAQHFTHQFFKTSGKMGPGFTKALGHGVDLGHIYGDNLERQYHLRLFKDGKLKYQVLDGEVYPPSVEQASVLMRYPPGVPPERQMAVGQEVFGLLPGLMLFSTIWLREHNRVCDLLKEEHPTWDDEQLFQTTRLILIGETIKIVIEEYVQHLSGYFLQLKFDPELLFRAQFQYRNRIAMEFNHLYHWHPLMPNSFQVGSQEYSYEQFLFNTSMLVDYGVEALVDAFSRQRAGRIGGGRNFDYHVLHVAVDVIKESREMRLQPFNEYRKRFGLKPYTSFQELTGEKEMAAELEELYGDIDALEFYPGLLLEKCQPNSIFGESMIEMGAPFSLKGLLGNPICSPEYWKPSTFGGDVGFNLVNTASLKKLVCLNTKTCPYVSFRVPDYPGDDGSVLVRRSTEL
How it was run: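 Cells were in DMEM with 10% FBS and adhered for 2 h at 37 °C. They were pretreated with compound (10 µM; 0.1-1 µM where inhibition exceeded 50%) for 15 min, then given 15 µM arachidonic acid for 30 min at 37 °C. Supernatant PGE2 was measured by RIA. Triplicate wells were used and the mean of three experiments reported. IC50 came from a variable-slope sigmoidal fit.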

Rattus norvegicus [5] = test: Antiinflammatory activity in Sprague-Dawley/Wistar rat assessed as decrease in carrageenan-induced paw edema at 20 mg/kg, po administered 3 hrs 30 mins after carrageenan-challenge measured after 60 mins (reference value: 2.48 +/- 0.06 mL); type: functional
Aorta [6] = test: Vasorelaxant activity in Wistar rat endothelium-removed thoracic aortic rings assessed as reduction of KCl-induced vasoconstriction at 0.001 uM to 10 uM treated after KCl-challenge in presence of guanylate cyclase inhibitor 1H-[1,2,4]-oxadiazolo[4,3-a]quinoxalin-1-one; type: functional, tissue-based
How it was run: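 Endothelium-denuded aortic rings from male Wistar rats (250-350 g) were preincubated with ODQ 1 µM. Rings were contracted with KCl 30 mM, then given 3-fold increasing concentrations from 1 nM to 10 µM. Emax is the % relaxation of KCl tone. pIC50 was calculated when efficacy reached 50%, from 6-10 experiments.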

Rattus norvegicus [7] = test: Antiinflammatory activity in Sprague-Dawley/Wistar rat assessed as decrease in carrageenan-induced hyperalgesia at 20 mg/kg, po administered 4 hrs after carrageenan-challenge measured after 30 mins (reference value: 34.8 +/- 3.0 g); type: functional
Rattus norvegicus [8] = test: Antiinflammatory activity in Sprague-Dawley/Wistar rat assessed as decrease in carrageenan-induced hyperalgesia at 20 mg/kg, po administered 4 hrs after carrageenan-challenge measured after 120 mins (reference value: 31.4 +/- 3.7 g); type: functional
Rattus norvegicus [9] = test: Antiinflammatory activity in Sprague-Dawley/Wistar rat assessed as decrease in carrageenan-induced hyperalgesia at 40 mg/kg, po administered 4 hrs after carrageenan-challenge measured after 30 mins (reference value: 34.8 +/- 3.0 g); type: functional
Rattus norvegicus [10] = test: Antiinflammatory activity in Sprague-Dawley/Wistar rat assessed as decrease in carrageenan-induced hyperalgesia at 40 mg/kg, po administered 4 hrs after carrageenan-challenge measured after 120 mins (reference value: 31.4 +/- 3.7 g); type: functional
Rattus norvegicus [11] = test: Antiinflammatory activity in Sprague-Dawley/Wistar rat assessed as decrease in carrageenan-induced hyperalgesia at 40 mg/kg, po administered 4 hrs after carrageenan-challenge measured after 60 mins (reference value: 33.9 +/- 3.7 g); type: functional
Rattus norvegicus [12] = test: Antiinflammatory activity in Sprague-Dawley/Wistar rat assessed as decrease in carrageenan-induced paw edema at 40 mg/kg, po administered 3 hrs 30 mins after carrageenan-challenge measured after 60 mins (reference value: 2.48 +/- 0.06 mL); type: functional
[13] = target: T2, Prostaglandin G/H synthase 2 (Mus musculus, UniProt Q05769); test: Inhibition of Escherichia coli lipopolysaccharide-induced COX2 activity in mouse J774 cells assessed as decrease in PGE2 levels after 24 hrs by RIA; type: cell-based
T2 sequence (Q05769 whole entry): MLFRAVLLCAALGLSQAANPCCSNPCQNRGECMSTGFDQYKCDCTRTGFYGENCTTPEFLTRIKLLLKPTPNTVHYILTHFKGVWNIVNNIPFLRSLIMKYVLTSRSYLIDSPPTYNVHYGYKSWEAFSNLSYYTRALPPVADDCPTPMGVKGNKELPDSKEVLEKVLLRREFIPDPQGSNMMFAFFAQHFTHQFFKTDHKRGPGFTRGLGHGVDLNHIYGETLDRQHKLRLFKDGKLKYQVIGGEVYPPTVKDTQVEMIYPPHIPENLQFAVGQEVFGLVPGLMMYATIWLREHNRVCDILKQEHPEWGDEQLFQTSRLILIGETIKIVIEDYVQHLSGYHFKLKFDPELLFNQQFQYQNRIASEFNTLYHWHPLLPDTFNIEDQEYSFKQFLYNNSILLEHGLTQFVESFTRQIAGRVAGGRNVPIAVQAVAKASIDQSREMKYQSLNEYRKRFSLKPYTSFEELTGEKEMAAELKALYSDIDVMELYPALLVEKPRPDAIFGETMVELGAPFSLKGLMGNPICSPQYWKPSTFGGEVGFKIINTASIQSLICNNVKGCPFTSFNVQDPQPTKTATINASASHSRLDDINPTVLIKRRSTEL
How it was run: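 Adhered cells in DMEM/10% FBS were stimulated with E. coli LPS 10 µg/mL for 24 h with compound present at 0.01-10 µM. Supernatant PGE2 was measured by RIA. IC50 came from a variable-slope sigmoidal fit.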

With `Cc1c(CCOCCCO[N+](=O)[O-])cc(-c2ccc(S(C)(=O)=O)cc2)n1-c1ccccc1` the Activity (Rattus norvegicus [1]) was 51.6 g, the Emax (Aorta [2]) was 48% and the IC50 (Aorta [3]) was no less than 10 µM. For the same compound, the pIC50 (Aorta [3]) was “Dose-dependent effect”, the minimal effective dose (Mus musculus) was 20 mg/kg and the Ratio IC50 (J774) was greater than 667. For the same compound, the IC50 [4] was greater than 10 µM, the Activity (Rattus norvegicus [5]) was 1.8 mL and the Activity (Aorta [6]) was “inactive”. For the same compound, the Activity (Rattus norvegicus [7]) was 53.7 g and the Activity (Rattus norvegicus [8]) was 45.6 g.

`Cc1c(CCOCCO[N+](=O)[O-])cc(-c2ccc(S(C)(=O)=O)cc2)n1-c1ccccc1` was tested, and the Activity (Rattus norvegicus [1]) was 55.3 g, the Activity (Aorta [3]) was “Dose-dependent effect” and the IC50 (Aorta [3]) was 6.03 µM. It also gave a minimal effective dose (Mus musculus) of 10 mg/kg, a Ratio IC50 (J774) greater than 588 and an IC50 [4] greater than 10 µM. For the same compound, the Activity (Rattus norvegicus [5]) was 1.45 mL, the Activity (Aorta [6]) was “inactive” and the Activity (Rattus norvegicus [7]) was 54.2 g. The Activity (Rattus norvegicus [8]) was 48.7 g.

`Cc1c(CCOCCO)cc(-c2ccc(S(C)(=O)=O)cc2)n1-c1ccc(F)c(F)c1` was tested, and the Activity (Rattus norvegicus [1]) was 46.7 g, the Activity (Rattus norvegicus [9]) was 53.2 g and the Emax (Aorta [2]) was “inactive”. It also gave a minimal effective dose (Mus musculus) of 20 mg/kg, a Ratio IC50 (J774) greater than 23.8 and an IC50 [4] greater than 10 µM. For the same compound, the Activity (Rattus norvegicus [5]) was 2.16 mL, the Activity (Rattus norvegicus [10]) was 49.3 g and the Activity (Rattus norvegicus [7]) was 43.6 g. The Activity (Rattus norvegicus [11]) was 55.2 g, the Activity (Rattus norvegicus [8]) was 41.4 g and the Activity (Rattus norvegicus [12]) was 1.96 mL.

Compound `Cc1c(CCOCCO[N+](=O)[O-])cc(-c2ccc(S(C)(=O)=O)cc2)n1-c1ccc(F)c(F)c1` has an Activity (Rattus norvegicus [1]) of 46.9 g, an Activity (Rattus norvegicus [9]) of 49.5 g and an IC50 (Aorta [3]) of no less than 10 µM. The pIC50 (Aorta [3]) was “Dose-dependent effect”, the minimal effective dose (Mus musculus) was 20 mg/kg and the Ratio IC50 (J774) was greater than 10.9. For the same compound, the IC50 [4] was greater than 10 µM, the Activity (Rattus norvegicus [5]) was 2.19 mL and the Activity (Aorta [6]) was “inactive”. The Activity (Rattus norvegicus [10]) was 35.3 g, the Activity (Rattus norvegicus [7]) was 44.6 g and the Activity (Rattus norvegicus [11]) was 42.5 g. The Activity (Rattus norvegicus [8]) was 38.8 g and the Activity (Rattus norvegicus [12]) was 2.1 mL.

For `Cc1c(CCOCCCO)cc(-c2ccc(S(C)(=O)=O)cc2)n1-c1cccc(F)c1`, the IC50 [13] was 0.24 µM, the Emax (Aorta [2]) was “inactive” and the Ratio IC50 (J774) was 15.4. For the same compound, the IC50 [4] was 3.7 µM.

With `Cc1c(CCOCCCO[N+](=O)[O-])cc(-c2ccc(S(C)(=O)=O)cc2)n1-c1ccc(F)cc1` the Emax (Aorta [2]) was “inactive”, the Ratio IC50 (J774) was greater than 52.6 and the IC50 [4] was greater than 10 µM.

`Cc1c(CCOCCCO[N+](=O)[O-])cc(-c2ccc(S(C)(=O)=O)cc2)n1-c1cccc(F)c1` was tested, and the IC50 [13] was 0.023 µM, the Emax (Aorta [2]) was “inactive” and the Ratio IC50 (J774) was 126. For the same compound, the IC50 [4] was 2.9 µM.

For `Cc1c(CCOCCO)cc(-c2ccc(S(C)(=O)=O)cc2)n1-c1cccc(F)c1`, the Activity (Rattus norvegicus [1]) was 48.6 g, the Activity (Rattus norvegicus [9]) was 51.4 g and the Emax (Aorta [2]) was “inactive”. The minimal effective dose (Mus musculus) was 20 mg/kg, the Ratio IC50 (J774) was greater than 217 and the IC50 [4] was greater than 10 µM. The Activity (Rattus norvegicus [5]) was 2.46 mL, the Activity (Rattus norvegicus [10]) was 39.5 g and the Activity (Rattus norvegicus [7]) was 46.9 g. It also gave an Activity (Rattus norvegicus [11]) of 45.3 g, an Activity (Rattus norvegicus [8]) of 37.2 g and an Activity (Rattus norvegicus [12]) of 2.12 mL.

`Cc1c(CCOCCO)cc(-c2ccc(S(C)(=O)=O)cc2)n1-c1ccccc1` was tested, and the Activity (Rattus norvegicus [1]) was 49.2 g, the Emax (Aorta [2]) was “inactive” and the minimal effective dose (Mus musculus) was 10 mg/kg. The IC50 [4] was greater than 10 µM, the Activity (Rattus norvegicus [5]) was 1.34 mL and the Activity (Rattus norvegicus [7]) was 56.6 g. For the same compound, the Activity (Rattus norvegicus [8]) was 37.8 g.

`O=[N+]([O-])OCC(CO[N+](=O)[O-])O[N+](=O)[O-]` [NITROGLYCERIN] gave an Emax (Aorta [2]) of 93%.

In the case of `Cc1c(CCOCCCO)cc(-c2ccc(S(C)(=O)=O)cc2)n1-c1ccccc1`, the Activity (Rattus norvegicus [1]) is reported as 50.3 g, the IC50 [13] is reported as 8.99 µM and the Emax (Aorta [2]) is reported as “inactive”. The minimal effective dose (Mus musculus) was 20 mg/kg, the Ratio IC50 (J774) was greater than 1.11 and the IC50 [4] was greater than 10 µM. The Activity (Rattus norvegicus [5]) was 1.86 mL, the Activity (Rattus norvegicus [7]) was 52.9 g and the Activity (Rattus norvegicus [8]) was 46.6 g.

`Cc1c(CCOCCO[N+](=O)[O-])cc(-c2ccc(S(C)(=O)=O)cc2)n1-c1cccc(F)c1` gave an Activity (Rattus norvegicus [1]) of 40.7 g, an IC50 [13] of 0.027 µM and an Activity (Rattus norvegicus [9]) of 47.3 g. The IC50 (Aorta [3]) was 4.79 µM, the pIC50 (Aorta [3]) was “Dose-dependent effect” and the minimal effective dose (Mus musculus) was 40 mg/kg. For the same compound, the Ratio IC50 (J774) was greater than 357, the IC50 [4] was greater than 10 µM and the Activity (Rattus norvegicus [5]) was 2.16 mL. For the same compound, the Activity (Aorta [6]) was “inactive”, the Activity (Rattus norvegicus [10]) was 34.3 g and the Activity (Rattus norvegicus [7]) was 43.9 g. The Activity (Rattus norvegicus [11]) was 41 g, the Activity (Rattus norvegicus [8]) was 35.2 g and the Activity (Rattus norvegicus [12]) was 2.08 mL.

In the case of `Cc1c(CCOCCCO)cc(-c2ccc(S(C)(=O)=O)cc2)n1-c1ccc(F)cc1`, the Emax (Aorta [2]) is reported as “inactive”, the Ratio IC50 (J774) is reported as greater than 10.6 and the IC50 [4] is reported as greater than 10 µM.
